One series has as its system IGROV-1. The experiment in a line: Inhibition of ovarian cancer IGROVI cell proliferation. The class given is functional. The settings on record: Homo sapiens. In a few lines: (§1)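 NCI in vitro antitumour screen across 60 human tumour cell lines, run as a sulforhodamine B protein cytotoxicity assay. Values are log GI50, mean of two determinations. The panel mean-graph midpoint (MG_MID) summarises all 60 lines, and the ovarian IGROV1 line is reported individually.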

The target of series [1] is Cyclin-dependent kinase 1/cyclin B (Homo sapiens, UniProt O95067+P06493+P14635+Q8WWL7). The series can be described thus: Inhibition of Cyclin-dependent kinase 1-cyclin B from M phase starfish (Marthasterias glacialis) oocytes. The format is cell-based, Asteroidea, Oocyte.
Cyclin-dependent kinase 1/cyclin B (Homo sapiens, UniProt O95067+P06493+P14635+Q8WWL7), sequence (P06493 whole entry): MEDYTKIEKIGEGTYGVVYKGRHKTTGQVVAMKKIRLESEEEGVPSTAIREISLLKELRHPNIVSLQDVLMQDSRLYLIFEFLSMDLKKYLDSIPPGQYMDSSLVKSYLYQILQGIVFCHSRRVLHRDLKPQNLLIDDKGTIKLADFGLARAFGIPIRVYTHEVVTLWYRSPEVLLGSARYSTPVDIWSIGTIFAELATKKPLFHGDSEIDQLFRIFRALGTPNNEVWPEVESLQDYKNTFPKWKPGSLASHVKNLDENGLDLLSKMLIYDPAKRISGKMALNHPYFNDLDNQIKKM
Cyclin-dependent kinase 1/cyclin B (Homo sapiens, UniProt O95067+P06493+P14635+Q8WWL7), sequence (P14635 whole entry): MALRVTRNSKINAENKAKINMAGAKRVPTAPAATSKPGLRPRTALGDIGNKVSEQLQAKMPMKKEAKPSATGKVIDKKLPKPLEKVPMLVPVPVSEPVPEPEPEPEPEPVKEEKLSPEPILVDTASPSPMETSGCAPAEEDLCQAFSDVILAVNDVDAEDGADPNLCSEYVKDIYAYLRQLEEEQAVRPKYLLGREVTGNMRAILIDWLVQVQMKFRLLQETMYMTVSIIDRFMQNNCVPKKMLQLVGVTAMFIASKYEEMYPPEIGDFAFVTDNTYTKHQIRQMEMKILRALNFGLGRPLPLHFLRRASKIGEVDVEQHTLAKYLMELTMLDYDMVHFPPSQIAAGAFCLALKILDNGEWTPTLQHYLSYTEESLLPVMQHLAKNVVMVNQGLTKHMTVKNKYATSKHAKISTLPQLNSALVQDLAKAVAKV
Cyclin-dependent kinase 1/cyclin B (Homo sapiens, UniProt O95067+P06493+P14635+Q8WWL7), sequence (Q8WWL7 whole entry): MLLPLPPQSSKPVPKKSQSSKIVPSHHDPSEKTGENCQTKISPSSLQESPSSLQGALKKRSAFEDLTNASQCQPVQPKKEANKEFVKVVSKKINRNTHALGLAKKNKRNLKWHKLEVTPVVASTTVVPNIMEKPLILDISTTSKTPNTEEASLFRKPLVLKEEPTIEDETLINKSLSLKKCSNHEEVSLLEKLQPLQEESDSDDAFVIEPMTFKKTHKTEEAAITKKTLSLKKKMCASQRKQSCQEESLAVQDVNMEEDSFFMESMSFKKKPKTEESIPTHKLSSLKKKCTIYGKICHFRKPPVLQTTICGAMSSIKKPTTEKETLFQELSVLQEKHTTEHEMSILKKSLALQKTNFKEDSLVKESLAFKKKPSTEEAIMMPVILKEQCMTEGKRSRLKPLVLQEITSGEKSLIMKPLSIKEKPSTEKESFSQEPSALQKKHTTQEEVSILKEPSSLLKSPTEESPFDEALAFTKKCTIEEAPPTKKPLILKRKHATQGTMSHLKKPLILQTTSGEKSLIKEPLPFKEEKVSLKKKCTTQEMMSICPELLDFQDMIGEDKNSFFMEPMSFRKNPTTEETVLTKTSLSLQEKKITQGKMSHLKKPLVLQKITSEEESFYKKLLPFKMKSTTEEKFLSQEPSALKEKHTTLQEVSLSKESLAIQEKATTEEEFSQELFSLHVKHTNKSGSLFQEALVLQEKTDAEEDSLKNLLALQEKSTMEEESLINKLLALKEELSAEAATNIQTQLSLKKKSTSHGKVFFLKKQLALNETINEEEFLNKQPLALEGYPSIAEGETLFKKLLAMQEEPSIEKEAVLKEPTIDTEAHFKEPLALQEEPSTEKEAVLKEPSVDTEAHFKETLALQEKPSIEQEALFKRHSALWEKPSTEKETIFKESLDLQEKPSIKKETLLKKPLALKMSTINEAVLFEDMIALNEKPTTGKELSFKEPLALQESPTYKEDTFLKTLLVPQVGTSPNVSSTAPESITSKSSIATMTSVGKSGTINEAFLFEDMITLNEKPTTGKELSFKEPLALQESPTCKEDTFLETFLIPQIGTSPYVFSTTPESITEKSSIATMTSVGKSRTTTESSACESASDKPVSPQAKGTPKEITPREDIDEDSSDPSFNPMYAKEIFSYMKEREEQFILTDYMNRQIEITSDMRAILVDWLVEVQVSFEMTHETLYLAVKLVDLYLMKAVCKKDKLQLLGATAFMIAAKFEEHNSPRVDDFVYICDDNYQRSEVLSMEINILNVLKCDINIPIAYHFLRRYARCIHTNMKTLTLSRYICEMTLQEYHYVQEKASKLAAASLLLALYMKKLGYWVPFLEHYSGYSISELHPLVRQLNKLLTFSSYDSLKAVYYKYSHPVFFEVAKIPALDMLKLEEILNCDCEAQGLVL
Cyclin-dependent kinase 1/cyclin B (Homo sapiens, UniProt O95067+P06493+P14635+Q8WWL7), sequence (O95067 whole entry): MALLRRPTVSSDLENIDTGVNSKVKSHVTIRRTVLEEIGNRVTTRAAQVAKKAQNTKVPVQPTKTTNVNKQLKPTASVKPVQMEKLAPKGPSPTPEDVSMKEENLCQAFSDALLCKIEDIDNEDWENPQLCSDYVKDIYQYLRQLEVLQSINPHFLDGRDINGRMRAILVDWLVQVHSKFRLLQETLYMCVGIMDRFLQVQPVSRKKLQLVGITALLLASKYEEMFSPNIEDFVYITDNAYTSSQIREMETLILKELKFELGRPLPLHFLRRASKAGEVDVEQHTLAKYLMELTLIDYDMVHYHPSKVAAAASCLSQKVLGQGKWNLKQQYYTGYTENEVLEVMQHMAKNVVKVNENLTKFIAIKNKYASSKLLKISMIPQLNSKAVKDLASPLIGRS
The target of series [2] is Cyclin-dependent kinase 5/CDK5 activator 1 (Homo sapiens) (UniProt Q00535+Q15078). The experiment in a line: Inhibition of Cyclin-dependent kinase 5 (CDK5) at 10 uM. The format is protein-complex assay. The essentials: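 Recombinant GST-tagged mammalian CDK5 and p25 mixed in equal amounts and purified. Assayed in the same homogenization buffer as CDK1/cyclin B (Mops pH 7.2, Mg2+, EGTA, DTT, phosphatase inhibitors) at 30 °C with 15 μM final ATP for 10 min. Phosphate incorporation measured with blanks subtracted. Percent inhibition at 10 μM test concentration, mean of two determinations.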
Cyclin-dependent kinase 5/CDK5 activator 1 (Homo sapiens), sequence (Q00535 whole entry): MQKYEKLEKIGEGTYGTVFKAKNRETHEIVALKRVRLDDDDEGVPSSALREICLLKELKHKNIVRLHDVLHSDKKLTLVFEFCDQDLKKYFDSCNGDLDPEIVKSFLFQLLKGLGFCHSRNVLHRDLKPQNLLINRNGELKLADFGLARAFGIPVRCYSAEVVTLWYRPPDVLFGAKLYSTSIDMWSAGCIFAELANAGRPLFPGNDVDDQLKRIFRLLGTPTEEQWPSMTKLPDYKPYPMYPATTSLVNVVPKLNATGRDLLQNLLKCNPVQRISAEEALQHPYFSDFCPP
Cyclin-dependent kinase 5/CDK5 activator 1 (Homo sapiens), sequence (Q15078 99-307 partner limits assumed): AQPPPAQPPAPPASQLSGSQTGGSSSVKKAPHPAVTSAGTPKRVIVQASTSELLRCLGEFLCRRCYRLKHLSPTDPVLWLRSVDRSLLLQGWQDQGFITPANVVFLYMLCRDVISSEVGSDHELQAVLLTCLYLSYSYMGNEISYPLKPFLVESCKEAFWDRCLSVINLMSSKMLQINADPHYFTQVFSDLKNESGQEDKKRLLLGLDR

Series [3] deals with T1, ATP-dependent translocase ABCB1 (Homo sapiens, UniProt P08183). The series can be described thus: Inhibition of P-glycoprotein, MDR-1, expressed in mouse T-cell lymphoma cell line at 70 uM. The class given is functional, cell-based. The essentials:
(§2)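 Rhodamine 123 uptake in L5178Y mouse T-cell lymphoma parental cells and the L5178YvMDR subline transfected with human MDR-1, at 2 × 10⁶ cells/mL in serum-free McCoy's 5A. Cells were preincubated with compound at room temperature, then given 5.2 μM rhodamine 123 (final) for 20 min at 37 °C and washed twice in PBS. Fluorescence of 1 × 10⁴ cells was read by flow cytometry. R = (MDR treated/untreated)/(parental treated/untreated), mean of two determinations.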

For series [4], the target named is T1, ATP-dependent translocase ABCB1. The experiment in a line: Inhibition of membrane efflux pump P-glycoprotein at 7 uM. The format is functional. The essentials:
as §2

A further series concerns Tumor Cell line. The series can be described thus: Cytostatic activity in performed screen of NCI 60 cell lines, mean graph midpoint. The format is functional. The settings on record: Homo sapiens. In a few lines:
as §1

In series [5] the target is Cyclin-dependent kinase 1/cyclin B (Homo sapiens, UniProt P06493+P14635+Q8WWL7+O95067). The series can be described thus: Inhibition of Cyclin-dependent kinase 1-cyclin B from M phase starfish (Marthasterias glacialis) oocytes (inactive). The format is cell-based, Asteroidea. The settings on record: oocyte.
Cyclin-dependent kinase 1/cyclin B (Homo sapiens, UniProt P06493+P14635+Q8WWL7+O95067), sequence (P06493 whole entry): as the sequence (P06493 whole entry) above
Cyclin-dependent kinase 1/cyclin B (Homo sapiens, UniProt P06493+P14635+Q8WWL7+O95067), sequence (P14635 whole entry): as the sequence (P14635 whole entry) above
Cyclin-dependent kinase 1/cyclin B (Homo sapiens, UniProt P06493+P14635+Q8WWL7+O95067), sequence (Q8WWL7 whole entry): as the sequence (Q8WWL7 whole entry) above
Cyclin-dependent kinase 1/cyclin B (Homo sapiens, UniProt P06493+P14635+Q8WWL7+O95067), sequence (O95067 whole entry): as the sequence (O95067 whole entry) above

A value given as a limit tells only on which side of the number the result lay.

T1 sequence (P08183 whole entry): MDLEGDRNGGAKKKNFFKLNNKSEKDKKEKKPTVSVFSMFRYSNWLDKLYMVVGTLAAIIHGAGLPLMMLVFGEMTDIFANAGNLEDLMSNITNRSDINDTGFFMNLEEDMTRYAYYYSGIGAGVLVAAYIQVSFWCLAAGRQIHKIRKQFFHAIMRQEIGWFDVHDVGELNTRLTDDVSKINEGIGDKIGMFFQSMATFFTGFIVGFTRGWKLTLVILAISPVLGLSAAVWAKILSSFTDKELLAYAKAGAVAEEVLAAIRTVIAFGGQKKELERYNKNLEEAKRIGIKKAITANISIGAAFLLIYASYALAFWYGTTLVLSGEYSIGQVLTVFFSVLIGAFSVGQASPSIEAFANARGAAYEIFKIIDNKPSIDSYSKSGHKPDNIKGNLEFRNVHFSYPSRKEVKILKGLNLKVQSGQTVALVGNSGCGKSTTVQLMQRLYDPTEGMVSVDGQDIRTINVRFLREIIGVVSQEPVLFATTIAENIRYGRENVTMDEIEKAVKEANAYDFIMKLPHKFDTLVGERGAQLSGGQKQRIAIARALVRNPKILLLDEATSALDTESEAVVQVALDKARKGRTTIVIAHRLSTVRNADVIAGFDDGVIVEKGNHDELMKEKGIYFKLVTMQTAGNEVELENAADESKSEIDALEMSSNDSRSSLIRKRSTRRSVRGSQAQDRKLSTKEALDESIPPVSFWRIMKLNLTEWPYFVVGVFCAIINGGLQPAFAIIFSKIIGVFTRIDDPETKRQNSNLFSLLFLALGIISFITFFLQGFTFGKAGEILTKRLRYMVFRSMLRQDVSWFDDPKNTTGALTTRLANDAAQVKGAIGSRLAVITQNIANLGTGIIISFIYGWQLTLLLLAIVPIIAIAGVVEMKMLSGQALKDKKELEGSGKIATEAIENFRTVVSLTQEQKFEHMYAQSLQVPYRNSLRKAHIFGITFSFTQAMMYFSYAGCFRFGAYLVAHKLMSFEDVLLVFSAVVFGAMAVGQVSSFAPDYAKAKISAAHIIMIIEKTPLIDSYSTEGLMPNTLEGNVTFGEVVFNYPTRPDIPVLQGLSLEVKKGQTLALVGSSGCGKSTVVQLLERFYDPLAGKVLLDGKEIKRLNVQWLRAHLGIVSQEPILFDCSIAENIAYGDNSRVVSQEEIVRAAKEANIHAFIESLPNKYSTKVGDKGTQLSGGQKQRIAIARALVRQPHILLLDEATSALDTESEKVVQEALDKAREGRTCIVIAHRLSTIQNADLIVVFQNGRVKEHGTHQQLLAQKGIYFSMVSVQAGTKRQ

`CCOC(=O)c1cnc2oc3ccc(O)cc3c2c1-c1ccccc1`: the GI50 is 2.51 µM in the series on IGROV-1 and 31.6 µM with Tumor Cell line. The molecule also yielded an IC50 in series [1] of 28.8 µM. In series [2], this molecule gave an inhibition of 6%. The Inhibitory activity ratio in series [3] worked out at 9.14; in series [4], 9.5.
With `CC(=O)c1cnc2oc3ccc(O)cc3c2c1-c1ccccc1`, the GI50 was 5.01 µM in the series with IGROV-1 and 31.6 µM in the series with Tumor Cell line. In series [1], this molecule returned an IC50 of 4.2 µM. Further, in series [2], the inhibition came out at 15%. For the same molecule, the Inhibitory activity ratio in series [3] was determined as 6.74; in series [4], 1.26.
In the series with IGROV-1, `CCOC(=O)c1cnc2oc3ccc(OC(C)=O)cc3c2c1-c1ccccc1` gave a 50% growth inhibitory concentration (GI50) of over 100 µM.
`CC(=O)c1cnc2oc3ccc(O)cc3c2c1C`: the GI50 with IGROV-1 and with Tumor Cell line was over 100 µM in each case. For the same molecule, in series [5], the IC50 entry is “Not Active”. Besides, the inhibition in series [2] turned out to be 10%.
Take `CCOC(=O)c1cnc2oc3ccc(O)cc3c2c1C`: the GI50 with IGROV-1 and in the series on Tumor Cell line was 79.4 µM in each case. In series [5], the half-maximal inhibitory concentration (IC50) result is “Not Active”. Also, the inhibition in series [2] was 3%. Moreover, the Inhibitory activity ratio in series [3] is listed as 4.77; in series [4], 1.18.

The values above are taken from ChEMBL document CHEMBL1145780, “Evaluation of the first cytostatically active 1-aza-9-oxafluorenes as novel selective CDK1 inhibitors with P-glycoprotein modulating properties” (J Med Chem, 2003).
